Broadly, the Ki is a measure of affinity in units of concentration, obtained from inhibition or displacement.

The source made the active and inactive calls. No cut-off for these calls is given here.

The source of these data is ChEMBL document CHEMBL1828538, “Synthesis and pharmacological evaluation of indole-based sigma receptor ligands” (Eur J Med Chem, 2011).

Assay [1] can be described thus: Displacement of radioligand from sodium channel site 2 assessed as 50% receptor inhibition at 10^-7 M. Put shortly:
(§1)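 Part of a contracted (NovaScreen) panel of 64 radioligand/enzyme assays, with the test compound run at 10⁻⁵ M and 10⁻⁷ M. Each assay was scored by whether radioligand displacement exceeded 50% at each concentration.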

Assay [2] in a line: Displacement of radioligand from adrenergic alpha2 receptor assessed as 50% receptor inhibition at 10^-5 M. A digest of the protocol: as §1
Assay [3] has as its target Cannabinoid receptor 1 (Homo sapiens) (UniProt P21554). In words: Displacement of radioligand from cannabinoid CB1 receptor assessed as 50% receptor inhibition at 10^-7 M. Put shortly:
as §1

Assay [4] addresses T1, Muscarinic acetylcholine receptor M1 (Homo sapiens) (UniProt P11229).
T1 sequence (whole entry): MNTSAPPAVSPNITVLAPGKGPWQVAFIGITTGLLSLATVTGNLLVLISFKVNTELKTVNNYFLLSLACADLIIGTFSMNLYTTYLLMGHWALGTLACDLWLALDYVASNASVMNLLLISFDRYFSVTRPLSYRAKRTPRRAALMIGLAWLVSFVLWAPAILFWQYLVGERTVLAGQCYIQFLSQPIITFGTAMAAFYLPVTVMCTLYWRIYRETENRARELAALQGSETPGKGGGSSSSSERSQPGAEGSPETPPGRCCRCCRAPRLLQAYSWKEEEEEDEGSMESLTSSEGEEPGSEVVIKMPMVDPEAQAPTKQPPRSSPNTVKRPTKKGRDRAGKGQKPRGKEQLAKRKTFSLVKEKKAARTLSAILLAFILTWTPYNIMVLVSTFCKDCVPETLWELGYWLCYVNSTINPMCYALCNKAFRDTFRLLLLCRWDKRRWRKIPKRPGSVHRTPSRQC
In words: Displacement of radioligand from muscarinic M1 receptor assessed as 50% receptor inhibition at 10^-5 M. Put shortly:
as §1

Assay [5] concerns the target Histamine H1 receptor (Homo sapiens) (UniProt P35367). The experiment in a line: Displacement of radioligand from histamine H1 receptor assessed as 50% receptor inhibition at 10^-7 M. A digest of the protocol: as §1
Assay [6] deals with 5-hydroxytryptamine receptor 2A (Homo sapiens, UniProt P28223). In words: Displacement of […] from human 5HT2A receptor expressed in HEK cells. It is filed as cell-based, HEK293. (In a radioligand displacement assay an active substance lowers the binding of a labelled ligand.)
Sequence of 5-hydroxytryptamine receptor 2A (P28223 whole entry): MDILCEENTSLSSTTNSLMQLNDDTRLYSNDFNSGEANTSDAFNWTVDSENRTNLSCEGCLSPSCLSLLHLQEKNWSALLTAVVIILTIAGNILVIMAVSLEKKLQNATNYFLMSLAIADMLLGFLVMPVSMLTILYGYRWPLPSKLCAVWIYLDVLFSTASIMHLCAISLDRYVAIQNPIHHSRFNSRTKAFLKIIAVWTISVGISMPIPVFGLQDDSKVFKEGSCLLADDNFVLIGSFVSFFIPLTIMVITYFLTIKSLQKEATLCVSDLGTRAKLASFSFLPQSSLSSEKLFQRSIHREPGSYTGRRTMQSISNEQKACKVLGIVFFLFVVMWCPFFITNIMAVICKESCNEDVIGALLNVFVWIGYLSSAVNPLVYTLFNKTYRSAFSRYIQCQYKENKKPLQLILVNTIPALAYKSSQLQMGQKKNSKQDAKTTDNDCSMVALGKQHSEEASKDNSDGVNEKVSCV
Another assay concerns the target D(3) dopamine receptor (Homo sapiens, UniProt P35462). The experiment in a line: Displacement of [3H]YM-09151-2 from human D3 receptor expressed in CHO cells. Format: cell-based. Put shortly:
(§2)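 CHOp-D2 or CHOp-D3 cells were labelled with 0.2–0.5 nM [3H]YM-09151-2, and nonspecific binding was set with 1 μM chlorpromazine. Ki was from standard competition conditions, as mean ± SEM of replicate assays.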

The nature of assay [7]: Displacement of radioligand from BZT-sensitive L-type calcium channel assessed as 50% receptor inhibition at 10^-5 M. Put shortly:
as §1

Assay [8] is described as follows: Displacement of radioligand from BZT-sensitive L-type calcium channel assessed as 50% receptor inhibition at 10^-7 M. Put shortly: as §1
Assay [9] has as its target Mu-type opioid receptor (Homo sapiens) (UniProt P35372). The experiment in a line: Displacement of radioligand from opioid mu receptor assessed as 50% receptor inhibition at 10^-7 M. Put shortly:
as §1

Assay [10] can be described thus: Displacement of radioligand from muscarinic receptor assessed as 50% receptor inhibition at 10^-5 M. A digest of the protocol:
as §1

In the next assay the target is D(2) dopamine receptor (Homo sapiens, UniProt P14416). In words: Displacement of [3H]YM-09151-2 from human D2 receptor expressed in CHO cells. Format: cell-based. A digest of the protocol: as §2
Sequence of D(2) dopamine receptor (P14416 whole entry): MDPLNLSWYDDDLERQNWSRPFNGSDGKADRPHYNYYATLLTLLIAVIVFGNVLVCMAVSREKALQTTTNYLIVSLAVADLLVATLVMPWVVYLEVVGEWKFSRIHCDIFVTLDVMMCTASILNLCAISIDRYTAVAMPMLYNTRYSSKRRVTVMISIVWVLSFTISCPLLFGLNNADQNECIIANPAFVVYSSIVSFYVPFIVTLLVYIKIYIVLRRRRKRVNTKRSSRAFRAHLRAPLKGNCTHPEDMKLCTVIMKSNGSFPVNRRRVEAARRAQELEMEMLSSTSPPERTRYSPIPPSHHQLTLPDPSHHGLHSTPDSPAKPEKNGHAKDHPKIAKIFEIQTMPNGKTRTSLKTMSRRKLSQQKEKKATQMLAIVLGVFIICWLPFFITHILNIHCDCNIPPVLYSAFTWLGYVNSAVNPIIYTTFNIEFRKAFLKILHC
The target of assay [11] is T2, Glycine receptor subunit alpha-1 (Homo sapiens) (UniProt P23415).
T2 sequence (whole entry): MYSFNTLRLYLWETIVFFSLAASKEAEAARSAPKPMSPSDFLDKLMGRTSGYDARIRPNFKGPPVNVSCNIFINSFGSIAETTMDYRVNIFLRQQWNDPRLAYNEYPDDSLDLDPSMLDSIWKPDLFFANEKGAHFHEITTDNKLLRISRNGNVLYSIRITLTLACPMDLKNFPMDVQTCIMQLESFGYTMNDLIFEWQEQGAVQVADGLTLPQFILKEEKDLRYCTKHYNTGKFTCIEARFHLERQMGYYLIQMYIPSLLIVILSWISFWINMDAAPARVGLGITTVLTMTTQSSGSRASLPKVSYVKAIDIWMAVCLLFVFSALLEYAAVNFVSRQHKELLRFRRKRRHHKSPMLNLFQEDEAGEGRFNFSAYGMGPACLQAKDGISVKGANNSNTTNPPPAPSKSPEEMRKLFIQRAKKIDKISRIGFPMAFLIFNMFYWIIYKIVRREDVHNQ
In words: Displacement of radioligand from strychnine sensitive glycine receptor assessed as 50% receptor inhibition at 10^-7 M. A digest of the protocol:
as §1

Assay [12] concerns the target Sodium-dependent noradrenaline transporter (Homo sapiens, UniProt P23975). In words: Displacement of [125I]RTI-55 from human NET expressed in HEK293 cells. Format: cell-based. A digest of the protocol:
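Nonspecific binding was defined with 5 μM mazindol. Ki was determined under standard conditions and reported as mean ± SEM of replicate assays. A value >10000 nM means less than 30% radioligand displacement at that concentration.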

The next assay concerns the target D(1A) dopamine receptor (Homo sapiens, UniProt P21728). The experiment in a line: Displacement of [3H]SCH-23390 from human D1 receptor in cell-based assay. Put shortly:
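LhD1 cells were labelled with 0.18 nM [3H]SCH-23390, with 1 μM SCH-23390 for nonspecific binding. Ki was from standard assay conditions, as mean ± SEM of replicates. A value >10000 nM denotes under 30% displacement at that concentration.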

Assay [13] can be described thus: Displacement of radioligand from dopamine D4.2 receptor assessed as 50% receptor inhibition at 10^-7 M. A digest of the protocol: as §1
For assay [14], the target named is Cannabinoid receptor 2 (Homo sapiens) (UniProt P34972). The experiment in a line: Displacement of radioligand from cannabinoid CB2 receptor assessed as 50% receptor inhibition at 10^-5 M. A digest of the protocol:
as §1

In assay [15] the target is Mu-type opioid receptor (Homo sapiens) (UniProt P35372). In words: Displacement of radioligand from opioid mu receptor assessed as 50% receptor inhibition at 10^-5 M. A digest of the protocol:
as §1

Assay [16] has as its target T2, Glycine receptor subunit alpha-1 (Homo sapiens). In words: Displacement of radioligand from strychnine sensitive glycine receptor assessed as 50% receptor inhibition at 10^-5 M. A digest of the protocol: as §1
Assay [17] concerns the target Cannabinoid receptor 2 (Homo sapiens) (UniProt P34972). The experiment in a line: Displacement of radioligand from cannabinoid CB2 receptor assessed as 50% receptor inhibition at 10^-7 M. A digest of the protocol: as §1

Sequence of Cannabinoid receptor 2 (Homo sapiens) (P34972 whole entry): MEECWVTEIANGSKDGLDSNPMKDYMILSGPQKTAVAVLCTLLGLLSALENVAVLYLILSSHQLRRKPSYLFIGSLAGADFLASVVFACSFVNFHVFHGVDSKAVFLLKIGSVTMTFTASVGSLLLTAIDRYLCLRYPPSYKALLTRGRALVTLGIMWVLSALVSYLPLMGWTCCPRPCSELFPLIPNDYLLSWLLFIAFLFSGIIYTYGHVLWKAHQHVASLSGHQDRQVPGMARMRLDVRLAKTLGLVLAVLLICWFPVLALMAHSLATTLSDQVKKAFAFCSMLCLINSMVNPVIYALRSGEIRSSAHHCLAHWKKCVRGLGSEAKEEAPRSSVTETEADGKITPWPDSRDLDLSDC
Sequence of Mu-type opioid receptor (Homo sapiens) (P35372 whole entry): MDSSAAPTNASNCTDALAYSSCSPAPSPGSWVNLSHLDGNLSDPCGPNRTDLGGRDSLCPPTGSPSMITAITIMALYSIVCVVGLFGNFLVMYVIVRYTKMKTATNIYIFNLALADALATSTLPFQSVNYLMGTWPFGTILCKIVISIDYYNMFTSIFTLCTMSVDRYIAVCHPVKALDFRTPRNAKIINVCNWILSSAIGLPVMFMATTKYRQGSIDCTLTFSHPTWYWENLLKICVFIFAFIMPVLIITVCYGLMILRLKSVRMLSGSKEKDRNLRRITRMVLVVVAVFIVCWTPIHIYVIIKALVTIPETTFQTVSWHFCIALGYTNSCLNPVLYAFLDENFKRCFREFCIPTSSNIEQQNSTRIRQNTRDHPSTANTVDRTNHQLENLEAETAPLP
Sequence of D(1A) dopamine receptor (P21728 whole entry): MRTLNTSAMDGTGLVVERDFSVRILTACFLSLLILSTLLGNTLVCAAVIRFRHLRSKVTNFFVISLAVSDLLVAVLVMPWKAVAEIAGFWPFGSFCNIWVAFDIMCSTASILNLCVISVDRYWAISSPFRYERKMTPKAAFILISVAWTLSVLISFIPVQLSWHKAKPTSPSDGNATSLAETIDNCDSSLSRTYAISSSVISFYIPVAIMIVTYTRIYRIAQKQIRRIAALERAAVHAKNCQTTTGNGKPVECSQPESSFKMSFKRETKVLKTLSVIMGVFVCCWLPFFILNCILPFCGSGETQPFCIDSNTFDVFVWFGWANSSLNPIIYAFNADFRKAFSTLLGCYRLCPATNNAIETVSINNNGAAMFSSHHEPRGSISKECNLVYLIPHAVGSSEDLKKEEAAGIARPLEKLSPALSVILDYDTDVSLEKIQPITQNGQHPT
Sequence of Histamine H1 receptor (Homo sapiens) (P35367 whole entry): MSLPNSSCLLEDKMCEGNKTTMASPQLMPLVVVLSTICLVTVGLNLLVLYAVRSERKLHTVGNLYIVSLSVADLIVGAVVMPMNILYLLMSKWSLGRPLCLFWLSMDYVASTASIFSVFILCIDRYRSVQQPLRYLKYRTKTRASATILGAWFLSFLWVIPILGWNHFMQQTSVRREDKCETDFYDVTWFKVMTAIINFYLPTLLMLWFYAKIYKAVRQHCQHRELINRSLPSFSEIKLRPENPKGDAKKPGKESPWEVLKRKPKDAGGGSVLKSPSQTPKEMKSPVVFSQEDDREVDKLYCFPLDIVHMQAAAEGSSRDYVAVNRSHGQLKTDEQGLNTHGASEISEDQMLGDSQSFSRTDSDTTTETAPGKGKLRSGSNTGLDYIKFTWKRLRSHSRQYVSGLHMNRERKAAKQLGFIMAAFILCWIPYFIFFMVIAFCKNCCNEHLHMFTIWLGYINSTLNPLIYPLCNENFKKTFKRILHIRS
Sequence of D(3) dopamine receptor (P35462 whole entry): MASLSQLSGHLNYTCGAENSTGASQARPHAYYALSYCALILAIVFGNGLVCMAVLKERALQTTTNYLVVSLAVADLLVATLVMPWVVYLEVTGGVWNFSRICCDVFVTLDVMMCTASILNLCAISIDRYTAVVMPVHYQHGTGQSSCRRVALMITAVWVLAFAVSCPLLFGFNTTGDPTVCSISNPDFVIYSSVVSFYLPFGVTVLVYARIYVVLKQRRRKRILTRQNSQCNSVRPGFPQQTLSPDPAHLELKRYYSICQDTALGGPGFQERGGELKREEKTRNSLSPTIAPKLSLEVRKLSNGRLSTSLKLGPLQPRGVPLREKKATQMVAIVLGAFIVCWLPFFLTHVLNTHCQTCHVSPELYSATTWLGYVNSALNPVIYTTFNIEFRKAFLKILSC
Sequence of Sodium-dependent noradrenaline transporter (P23975 whole entry): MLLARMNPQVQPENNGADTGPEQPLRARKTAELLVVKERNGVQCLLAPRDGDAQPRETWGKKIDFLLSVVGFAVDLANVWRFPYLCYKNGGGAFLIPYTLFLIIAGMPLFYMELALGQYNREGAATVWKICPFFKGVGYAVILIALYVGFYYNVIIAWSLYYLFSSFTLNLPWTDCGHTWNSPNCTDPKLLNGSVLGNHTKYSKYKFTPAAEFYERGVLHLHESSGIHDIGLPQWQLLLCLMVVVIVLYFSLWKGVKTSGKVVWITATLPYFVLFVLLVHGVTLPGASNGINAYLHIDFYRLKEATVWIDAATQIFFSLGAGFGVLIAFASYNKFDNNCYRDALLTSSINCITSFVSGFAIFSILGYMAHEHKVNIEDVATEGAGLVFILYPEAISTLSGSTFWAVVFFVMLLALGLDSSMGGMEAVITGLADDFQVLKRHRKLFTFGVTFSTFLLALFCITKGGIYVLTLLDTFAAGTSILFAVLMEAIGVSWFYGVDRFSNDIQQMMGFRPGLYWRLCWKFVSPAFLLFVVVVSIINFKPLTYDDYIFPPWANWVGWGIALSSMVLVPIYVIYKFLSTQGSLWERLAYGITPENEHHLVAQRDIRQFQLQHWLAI
Sequence of Cannabinoid receptor 1 (Homo sapiens) (P21554 whole entry): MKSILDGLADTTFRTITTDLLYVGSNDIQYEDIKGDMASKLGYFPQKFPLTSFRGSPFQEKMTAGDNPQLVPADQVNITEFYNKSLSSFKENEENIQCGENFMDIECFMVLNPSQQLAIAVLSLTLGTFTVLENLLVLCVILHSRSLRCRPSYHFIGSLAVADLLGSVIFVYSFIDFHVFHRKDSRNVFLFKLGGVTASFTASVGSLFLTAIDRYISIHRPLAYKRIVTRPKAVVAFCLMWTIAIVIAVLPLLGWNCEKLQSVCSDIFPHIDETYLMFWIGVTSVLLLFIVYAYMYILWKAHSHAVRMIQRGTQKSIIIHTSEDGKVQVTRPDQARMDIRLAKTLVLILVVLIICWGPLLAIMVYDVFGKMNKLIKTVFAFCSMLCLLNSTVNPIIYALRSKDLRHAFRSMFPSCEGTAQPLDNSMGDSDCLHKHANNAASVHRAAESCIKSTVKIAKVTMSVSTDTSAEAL

`COc1cc2c(cc1OC)CN(CCCCn1cc(-c3ccc(F)cc3)c3ccccc31)CC2`: the inhibition result in [1], in assay [3], in [5], in [8], in assay [9] and in assay [13] was “inactive” in each case. Besides, in assay [17], the inhibition result was “inactive”. The inhibition entry in [2], in [4], in [7], in assay [10], in assay [11] and in [14] was “Active” each time. The inhibition entry in [15] and in assay [16] was “Active” in each case. In addition, the Ki was 1.27 µM in assay [6]; 0.544 µM on D(3) dopamine receptor; 0.87 µM on D(2) dopamine receptor; 1.35 µM in assay [12]; greater than 10 µM at D(1A) dopamine receptor.
